# Published values gathered from unrelated publications.
# Each line is one published result; the experiments were not run side by side.
# CASP1: Caspase-1 (CASP1, Homo sapiens, UniProt P29466)
# PPARA: Peroxisome proliferator-activated receptor alpha (PPARA, Homo sapiens, UniProt Q07869)
# ADRA1B: Alpha-1B adrenergic receptor (ADRA1B, Homo sapiens, UniProt P35368)
Compound,target,assay,setting,Ki [nM]
O=c1cc(-c2ccc(O)c(O)c2)oc2cc(O)cc(O)c12,CASP1,"enzyme activity, inhibitor, fluorescence",,119000
CC1(COc2ccc(CC3SC(=O)NC3=O)cc2)CCCCC1 (stereo not shown),PPARA,"ligand displacement, TR-FRET",,141000
CC(=O)N[C@@H](CC(C)C)C(=O)N[C@@H](CC(C)C)C(=O)N[C@@H](CCCN=C(N)N)C(=O)N[C@H](C(=O)N[C@@H](CCCCN)C(=O)N[C@@H](CCCN=C(N)N)C(N)=O)C(C)C,"Neuroendocrine convertase 2 (Homo sapiens, UniProt P16519)","enzyme activity, inhibitor",,1600
Cc1c(C)n(Cc2ccc(-c3ccccc3C(=O)O)cc2)c2ccc(C(=O)N[C@@H](C)c3ccc([N+](=O)[O-])cc3)cc12,PPARA,"ligand displacement, TR-FRET",,11200
CC(=O)N[C@@H](CCCNC(=N)N)C(=O)NCC(=O)NCC(=O)N1CCC[C@H]1B(O)O,"Prolyl endopeptidase (PREP, Homo sapiens, UniProt P48147)","enzyme activity, inhibitor, fluorescence",,1.6
O=S(=O)(Nc1ccc[nH]c1=S)c1cccs1,"Insulin-degrading enzyme (IDE, Homo sapiens, UniProt P14735)","enzyme activity, inhibitor, fluorescence",,77000
O=C1c2ccccc2CCCN1CCCCN1CCN(c2ccccn2)CC1,ADRA1B,"ligand displacement, radioligand",,2540
CC[C@H](C)[C@H](NC(=O)[C@H](CCCNC(=N)N)NC(=O)[C@H](CCCNC(=N)N)NC(=O)[C@H](CC(C)C)NC(=O)CNC(=O)[C@H](CCC(N)=O)NC(=O)[C@H](C)NC(=O)[C@@H](NC(=O)[C@H](Cc1c[nH]c2ccccc12)NC(=O)[C@@H](NC(=O)[C@H](CCC(=O)O)NC(=O)[C@@H]1CCCN1C(=O)[C@H](CCCNC(=N)N)NC(C)=O)[C@@H](C)CC)[C@@H](C)CC)C(=O)NCC(=O)N[C@@H](CC(=O)O)C(=O)N[C@H](C(=O)N[C@@H](Cc1c[nH]c2ccccc12)C(=O)N[C@@H](CC(N)=O)C(=O)N[C@@H](C)C(=O)N[C@@H](Cc1ccc(O)cc1)C(=O)N[C@@H](Cc1ccc(O)cc1)C(=O)N[C@@H](C)C(=O)N[C@@H](CCCNC(=N)N)C(N)=O)[C@@H](C)O,"Bcl-2-related protein A1 (Homo sapiens, UniProt Q16548)","ligand displacement, FP",pH 7.8,8
Cc1cccc(C(=O)NCN2CCN(c3ccccc3C#N)CC2)c1,"D(2) dopamine receptor (Drd2, Rattus norvegicus, UniProt P61169)","ligand displacement, radioligand",cell membranes,1380
COc1ccc2c(c1)C(=O)N(CCN1CCN(c3ccccc3OC)CC1)C2,ADRA1B,"ligand displacement, radioligand",,38.7
O=c1c(O)c(-c2ccc(O)cc2)oc2cc(O)cc(O)c12,CASP1,"enzyme activity, inhibitor, fluorescence",,> 300000
CCCC[C@H](NC(=O)[C@H](C)c1c(C)[nH]c2ccc(O)cc12)c1ncc(-c2cc3ccccc3nc2OC)[nH]1,"Histone deacetylase 3 (HDAC3, Homo sapiens, UniProt O15379)","enzyme activity, inhibitor",,60
O=C1c2ccccc2CCN1CCCCN1CCN(c2cccc(Cl)c2Cl)CC1,ADRA1B,"ligand displacement, radioligand",,649
